Holding throughout (assay type): functional
The species entered for assay [1] is Rattus norvegicus. The assay is described as follows: Percent inhibition of [14C]acetate incorporation into cholesterol, after incubation with rat liver slices, at a concentration of 0.005 M. An outline of the steps: (§1)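 Rat liver slices (250 mg) were incubated with and without compound in 4 mL Krebs-Ringer bicarbonate buffer, pH 7.4, containing 4 mM [2-14C]acetate and flushed with 95% O2-5% CO2. 14C incorporation into CO2, long-chain fatty acids and cholesterol was measured and compared against incubations without compound. Values are arithmetic means of three determinations.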

Assay [2] is filed under the species Rattus norvegicus. The assay is described as follows: Percent inhibition of [14C]acetate incorporation into CO2, after incubation with rat liver slices at a concentration of 0.005 M. An outline of the steps:
as §1

The species named for assay [3] is Rattus norvegicus. The assay is described as follows: Percent inhibition of [14C]acetate incorporation into long-chain fatty acids, after incubation with rat liver slices, at a concentration of 0.005 M. The procedure, abridged: as §1
The species named for assay [4] is Rattus norvegicus. The assay is described as follows: Percent inhibition of [14C]acetate incorporation into long-chain fatty acids, after incubation with rat liver slices, at a concentration of 0.0005 M. An outline of the steps:
as §1

The species named for assay [5] is Rattus norvegicus. The assay can be described thus: Percent inhibition of [14C]acetate incorporation into cholesterol, after incubation with rat liver slices, at a concentration of 0.0005 M. An outline of the steps:
as §1

The species named for assay [6] is Rattus norvegicus. The assay can be described thus: Percent inhibition of [14C]-acetate incorporation into CO2, after incubation with rat liver slices at a concentration of 0.0005 M. The procedure, abridged: as §1

Some results are limits rather than exact numbers.

`CC1(CC(=O)O)OC(=O)c2ccccc21` (centres undefined): the Inhibition in the assay filed under Rattus norvegicus [1] is listed as 48%; in the assay listed under Rattus norvegicus [2], below 10%; in the assay filed under Rattus norvegicus [3], 54%.

For the compound `CCC1(C)OC(=O)c2ccccc21` (centres undefined), the Inhibition is 29% in the assay filed under Rattus norvegicus [4]; 22% in the assay filed under Rattus norvegicus [5]; below 10% in the assay listed under Rattus norvegicus [6]; 99% in the assay filed under Rattus norvegicus [1]; 86% in the assay filed under Rattus norvegicus [2]; 99% in the assay filed under Rattus norvegicus [3].

For `CCC1(C)OC(=O)C2=C1CCCC2` (centres undefined), the Inhibition in the assay listed under Rattus norvegicus [1] turned out to be 81%; in the assay listed under Rattus norvegicus [2], 63%; in the assay filed under Rattus norvegicus [3], 81%.

With `CC1(CC(=O)O)OC(=O)[C@H]2CCCC[C@H]21` (some centres undefined), the results for the Inhibition in the assay listed under Rattus norvegicus [1], in the assay listed under Rattus norvegicus [2] and in the assay filed under Rattus norvegicus [3] were 30%, 23% and 34%, respectively.

Turning to `CC1(CC(=O)O)OC(=O)[C@@H]2CCCC[C@H]21` (some centres undefined), the Inhibition in the assay listed under Rattus norvegicus [1] turned out to be 42%; in the assay filed under Rattus norvegicus [2], 37%; in the assay listed under Rattus norvegicus [3], 67%.

As to `CC(O)(CC(=O)O)CC(=O)O` [MEGLUTOL], the Inhibition in the assay listed under Rattus norvegicus [1] is listed as 12%; in the assay filed under Rattus norvegicus [2], below 10%; in the assay filed under Rattus norvegicus [3], below 10%.

As for `CC1(CC(=O)O)OC(=O)C2=C1CCCC2` (centres undefined), the Inhibition in the assay listed under Rattus norvegicus [1] came to 63%; in the assay filed under Rattus norvegicus [2], 45%; in the assay filed under Rattus norvegicus [3], 83%.

For the origin of these results see ChEMBL document CHEMBL1122417, “Synthesis of 3-hydroxy-3-cyclohexylbutyric acid derivatives. 1. Cyclic homologues of 3-hydroxy-3-methylglutaric acid” (1983).
